A value given as a limit tells only on which side of the number the result lay.

The source of these data is ChEMBL document CHEMBL1759933, “Synthesis, human monoamine oxidase inhibitory activity and molecular docking studies of 3-heteroarylcoumarin derivatives” (Eur J Med Chem, 2011).

One data set deals with T1, Amine oxidase [flavin-containing] A (Homo sapiens, UniProt P21397).
T1 sequence (P21397 whole entry): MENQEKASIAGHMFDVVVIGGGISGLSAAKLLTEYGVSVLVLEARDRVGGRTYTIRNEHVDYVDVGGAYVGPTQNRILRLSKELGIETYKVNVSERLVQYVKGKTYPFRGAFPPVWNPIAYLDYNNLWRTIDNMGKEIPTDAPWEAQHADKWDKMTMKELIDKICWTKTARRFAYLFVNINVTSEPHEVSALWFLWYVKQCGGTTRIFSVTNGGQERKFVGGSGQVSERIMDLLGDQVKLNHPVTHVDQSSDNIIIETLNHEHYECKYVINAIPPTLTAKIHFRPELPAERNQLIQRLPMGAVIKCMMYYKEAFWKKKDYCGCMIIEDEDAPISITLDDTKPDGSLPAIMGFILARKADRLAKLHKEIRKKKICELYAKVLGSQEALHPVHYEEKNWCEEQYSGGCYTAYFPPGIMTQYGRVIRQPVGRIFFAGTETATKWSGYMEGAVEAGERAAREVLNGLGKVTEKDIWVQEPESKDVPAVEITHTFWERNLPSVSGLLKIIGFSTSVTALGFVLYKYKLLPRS
Briefly: Inhibition of human recombinant MAO-A expressed in BTI-TN-5B1-4 cells assessed as H2O2 production using para-tyramine substrate at 100 uM by fluorimetric method. The data set is classed as cell-based. To be noted: bti-tn-5b1-4, 100 µM.
For the compound `COc1cc(OC)c2cc(-c3c[nH]c4ccccc34)c(=O)oc2c1`, the “inhibition (INH)” value is on record as “Not Active”.

In the case of `COc1ccc2oc(=O)c(-c3c[nH]c4ccccc34)cc2c1`, the “inhibition (INH)” value is on record as “Not Active”.

For the compound `O=c1oc2ccccc2cc1-c1cccs1`, the “inhibition (INH)” value was “Not Active”.

As for `COc1ccc2oc(=O)c(-c3ccsc3)cc2c1`, the “inhibition (INH)” value is given as “Not Active”.

Regarding `O=c1oc2ccccc2cc1-c1ccsc1`, the “inhibition (INH)” value is recorded as “Not Active”.

Turning to `COc1ccc2oc(=O)c(-c3cccs3)cc2c1`, the “inhibition (INH)” value is “Not Active”.

For `COc1cc(OC)c2cc(-c3cccs3)c(=O)oc2c1`, the “inhibition (INH)” value is “Not Active”.

As to `COc1ccc2cc(-c3cccs3)c(=O)oc2c1`, the “inhibition (INH)” value is reported as “Not Active”.

Turning to `O=c1oc2ccccc2cc1-c1c[nH]c2ccccc12`, the “inhibition (INH)” value is recorded as “Not Active”.

Regarding `COc1cc(OC)c2cc(-c3ccsc3)c(=O)oc2c1`, the “inhibition (INH)” value was “Not Active”.

For the next data set, the target named is T2, Amine oxidase [flavin-containing] B (Homo sapiens, UniProt P27338).
T2 sequence (P27338 whole entry): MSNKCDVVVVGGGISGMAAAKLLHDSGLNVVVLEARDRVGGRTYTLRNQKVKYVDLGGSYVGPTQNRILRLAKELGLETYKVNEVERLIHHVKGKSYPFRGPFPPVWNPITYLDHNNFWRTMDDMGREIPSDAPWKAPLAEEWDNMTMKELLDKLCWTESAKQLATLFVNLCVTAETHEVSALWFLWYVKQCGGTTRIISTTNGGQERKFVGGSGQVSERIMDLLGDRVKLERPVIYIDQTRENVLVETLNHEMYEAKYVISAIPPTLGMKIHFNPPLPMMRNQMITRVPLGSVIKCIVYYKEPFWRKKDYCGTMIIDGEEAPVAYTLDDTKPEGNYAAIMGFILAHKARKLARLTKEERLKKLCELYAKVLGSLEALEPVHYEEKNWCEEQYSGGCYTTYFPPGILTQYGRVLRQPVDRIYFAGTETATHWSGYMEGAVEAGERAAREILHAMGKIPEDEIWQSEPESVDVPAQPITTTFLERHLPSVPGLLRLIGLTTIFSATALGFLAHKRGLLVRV
Kind of data set: Inhibition of human recombinant MAO-B expressed in BTI-TN-5B1-4 cells assessed as H2O2 production using para-tyramine substrate at 100 uM by fluorimetric method. Type of data set: cell-based. To be noted: bti-tn-5b1-4, 100 µM.
On to `COc1cc(OC)c2cc(-c3c[nH]c4ccccc34)c(=O)oc2c1`, for which the “inhibition (INH)” value is on record as “Not Active”.

For the compound `COc1ccc2oc(=O)c(-c3c[nH]c4ccccc34)cc2c1`, the “inhibition (INH)” value is recorded as “Not Active”.

For `COc1cc(OC)c2cc(-c3cccs3)c(=O)oc2c1`, the “inhibition (INH)” value is reported as “Not Active”.

On to `COc1cc(OC)c2cc(-c3ccsc3)c(=O)oc2c1`, for which the “inhibition (INH)” value is “Not Active”.

Another data set is filed under the species Homo sapiens. Briefly: Selectivity index, ratio of IC50 for human recombinant MAO-A to IC50 for human recombinant MAO-B.
Details: not given; call rule not given here
Summed up:
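SI is IC50(hMAO-A)/IC50(hMAO-B), from IC50s measured by Amplex Red/HRP fluorimetry of p-tyramine-driven H2O2 with baculovirus-expressed human isoforms (mean of five experiments each). Where no MAO-A IC50 was reached, the highest concentration tested was taken as that IC50.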
Consider `COc1ccc2cc(-c3ccsc3)c(=O)oc2c1`, for which the Ratio IC50 was above 75.

For the compound `O=c1oc2ccccc2cc1-c1cccs1`, the Ratio IC50 is above 15.

With `COc1ccc2oc(=O)c(-c3ccsc3)cc2c1`, the Ratio IC50 was above 428.

`O=c1oc2ccccc2cc1-c1ccsc1`: the Ratio IC50 is above 7.5.

`COc1ccc2oc(=O)c(-c3cccs3)cc2c1`: the Ratio IC50 was above 158.

Regarding `COc1ccc2cc(-c3cccs3)c(=O)oc2c1`, the Ratio IC50 was above 380.

As to `O=c1oc2ccccc2cc1-c1c[nH]c2ccccc12`, the Ratio IC50 was above 52.

Regarding `COc1ccc2cc(-c3c[nH]c4ccccc34)c(=O)oc2c1`, the Ratio IC50 was above 210.

The next data set addresses T1, Amine oxidase [flavin-containing] A. Briefly: Inhibition of human recombinant MAO-A expressed in BTI-TN-5B1-4 cells assessed as H2O2 production using para-tyramine substrate by fluorimetric method. The data set is classed as cell-based.
Details: not given
Consider `COc1ccc2cc(-c3ccsc3)c(=O)oc2c1`, for which the concentration for half-maximal inhibition (IC50) stood at 4160 nM.

On to `COc1ccc2cc(-c3c[nH]c4ccccc34)c(=O)oc2c1`, for which the IC50 came to 9670 nM.

The next data set has as its target T2, Amine oxidase [flavin-containing] B. Kind of data set: Inhibition of human recombinant MAO-B expressed in BTI-TN-5B1-4 cells assessed as H2O2 production using para-tyramine substrate by fluorimetric method. The data set is classed as cell-based.
Details: not given
In the case of `COc1ccc2cc(-c3ccsc3)c(=O)oc2c1`, the concentration for half-maximal inhibition (IC50) worked out at 55.6 nM.

On to `O=c1oc2ccccc2cc1-c1cccs1`, for which the IC50 came to 6370 nM.

For `COc1ccc2oc(=O)c(-c3ccsc3)cc2c1`, the IC50 was determined as 234 nM.

For `O=c1oc2ccccc2cc1-c1ccsc1`, the half-inhibitory concentration (IC50) stood at 13300 nM.

In the case of `COc1ccc2oc(=O)c(-c3cccs3)cc2c1`, the IC50 stood at 634 nM.

In the case of `COc1ccc2cc(-c3cccs3)c(=O)oc2c1`, the IC50 amounted to 263 nM.

As to `O=c1oc2ccccc2cc1-c1c[nH]c2ccccc12`, the IC50 was determined as 1920 nM.

For the compound `COc1ccc2cc(-c3c[nH]c4ccccc34)c(=O)oc2c1`, the IC50 is 46 nM.
